In the library only some 2.3% were active in any assay of this set; here they are far more common.
Tb MetRS inh = blocks T. brucei methionyl-tRNA synthetase activity; inhibition, % at 11.9 µM; purified T. brucei MetRS, ATP depletion, Kinase-Glo luminescence; 360,000 tested, 0.4% active;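 active means inhibition above a per-plate cutoff of the control wells' mean inhibition plus 3 SD, cut at about 5.5% in these data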
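Dosing: 11.9 µM single point; system: parasite MetRS enzyme; technique: luminescence of leftover ATP; times: 15 min enzyme-compound preincubation, 2 h reaction, 10 min detection, 25 °C; replicates: each compound tested once; read-out basis: percent inhibition relative to median high and low control wells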
PLCg1 inh = inhibitors of human phospholipase C gamma1; 370,000 tested, 0.84% active; P19174; inhibition, % at 12.2 µM; purified PLC-gamma1, fluorogenic substrate, fluorescence
ADAM10 inh = inhibitors of human ADAM10. O14672. recombinant ADAM10, EDANS/DABCYL FRET peptide cleavage, 3 h. inhibition, % at 7 µM. 370,000 tested, 0.62% active. AID 720582;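 active means inhibition above a per-campaign cutoff equal to the mean of compounds falling between control-based bounds plus 3 SD, cut at about 20% in these data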
Target sequence (O14672 214-748 limits assumed): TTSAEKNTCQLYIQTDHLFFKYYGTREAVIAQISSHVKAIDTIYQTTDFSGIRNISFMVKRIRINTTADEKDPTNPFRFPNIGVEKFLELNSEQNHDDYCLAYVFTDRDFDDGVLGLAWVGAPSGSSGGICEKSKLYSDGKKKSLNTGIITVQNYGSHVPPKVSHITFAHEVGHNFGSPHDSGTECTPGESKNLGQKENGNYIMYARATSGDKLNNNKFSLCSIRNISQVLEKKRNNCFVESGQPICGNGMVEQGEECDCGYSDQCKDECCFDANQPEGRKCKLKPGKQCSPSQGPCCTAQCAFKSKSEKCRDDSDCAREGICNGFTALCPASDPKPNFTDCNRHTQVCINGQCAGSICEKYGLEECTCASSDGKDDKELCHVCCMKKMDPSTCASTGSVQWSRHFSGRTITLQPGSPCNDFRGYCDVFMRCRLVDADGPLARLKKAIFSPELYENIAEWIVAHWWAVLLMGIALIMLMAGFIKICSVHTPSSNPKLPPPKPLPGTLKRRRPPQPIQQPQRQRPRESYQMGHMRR
PLCb3 inh = PLC-beta3 (human) inhibition, primary screen; 370,000 tested, 0.18% active; inhibition, % at 12.2 µM; AID 720704; Q01970; Purified PLC-beta3, fluorogenic substrate, fluorescence; in the data active means inhibition above about 11%
ADAM17 inh = inhibits human ADAM17; P78536; recombinant ADAM17, EDANS/DABCYL FRET peptide cleavage; inhibition, % at 6.95 µM; 370,000 tested, 0.83% active; AID 720648;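 active means inhibition above the mean of compounds lying between control limits plus 3 SD, set per campaign, cut at about 8.5% in these data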
PLCg1 ctr = counter-screen for PLC-beta3 inhibitors: inhibitors of human PLC-gamma1 | inhibition, % at 12.3 µM | purified PLC-gamma1, fluorogenic substrate, fluorescence | 3,300 tested, 3.1% active | shares compounds with PLCg1 inh
PLCb3 confirm = human PLC-beta3 inhibition, confirmation; AID 743261; purified PLC-beta3, fluorogenic substrate fluorescence; 3,300 tested, 1% active; inhibition, % at 12.3 µM; shares compounds with PLCg1 inh; in the data active means inhibition above about 11%
A number is an active result; n = inactive; x = no result given; ! = not confirmed by another sample. Unless noted, no stated cut-off is given here; in the data, active means inhibition above about 9.5%; inactive means the rest.

SMILES	Tb MetRS inh	PLCg1 inh	ADAM10 inh	PLCb3 inh	ADAM17 inh	PLCg1 ctr	PLCb3 confirm
COc1cc2c(c(OC)c1OC)-c1c(cc(OC)c(OC)c1OC)C[C@H](C)[C@H](C)C2	n	n	n	n	n	x	x
CCOC(=O)C1=CCN(S(=O)(=O)c2ccc(C)cc2)C1c1cccc2ccccc12 (stereo unspecified)	n	n	n	n	n	x	x
Cc1ccc(S(=O)(=O)N2CCC(=O)N(C(COCc3cccc(Cl)c3)C(C)C)CC2)cc1 (stereo unspecified)	n	n	n	n	n	x	x
CS(=O)(=O)N(Cc1ccc(C(=O)NC2CCCC2)cc1)c1ccccc1	n	13	n	n	n	n	n
Cc1cccc(NCc2ccc(Br)cc2)n1	n	n	n	n	n	x	x
Cc1cc(C)c(N=C2SCC(=O)N2Cc2ccco2)c(C)c1	n	n	n	n	n	x	x
CC1=C(C(=O)N2CCCCCC2)CC(CC(=O)NCCN2CCOCC2)C(=O)N1CCC1=CCCCC1 (stereo unspecified)	n	n	n	n	n	x	x
CC(C)c1onc(C(=O)N2CCCCCC2)c1[N+](=O)[O-]	n	15	n	n	n	n	n
C=CC[C@@H](CC(=O)N[C@@H](CO)Cc1ccccc1)C(=O)N[C@@H](COC(=O)[C@H](CC=C)CC(=O)OC(C)(C)C)Cc1c[nH]c2ccccc12	n	n	n	n	n	x	x
O=C(CCc1nc2ccccc2s1)OCc1ccccc1	n	n	n	11	n	n	n
Cc1cccc(OCc2nnc(SCC(=O)Nc3cccc(C(=O)N4CCOCC4)c3)n2C)c1	n	n	n	n	n	x	x
COC(=O)c1cc2c(c3c4cc(F)ccc4n(S(=O)(=O)c4ccccc4)c13)C(=O)N(Cc1ccccc1)C2	x	n	n	n	n	x	x
Fc1ccc(-c2nc3c4ccccc4ccn3c2Cc2cccc(Cl)c2)cc1	n	n	n	n	n	x	x
Brc1ccc(CN2CCCc3nc(-c4ccccc4)ccc32)cc1	x	n	n	n	n	x	x
C[C@H]1CN(S(=O)(=O)C(C)(C)C)[C@@H](CCO)/C1=C\CCO	x	10.6	n	n	n	n	n
Cc1ccc(C2(C)NC(=O)N(CC(=O)Nc3ccccc3C(=O)NC3CCCC3)C2=O)cc1 (stereo unspecified)	n	n	n	n	n	x	x
NC1=NC2(CCN(Cc3ccccc3)CC2)n2c(nc3ccccc32)N1	n	12	n	n	n	n	n
COc1ccc(S(=O)(=O)Nc2c(C)nc3nc(C)[nH]n3c2=O)cc1	n	11	n	n	n	n	n
CC1=C(C(=O)Nc2ccccn2)C(c2ccc(Br)cc2)NC(=S)N1 (stereo unspecified)	n	15	n	n	n	n	n
CC1CCCN(C(=O)c2ccc(NS(=O)(=O)c3cccc([N+](=O)[O-])c3)cc2)C1 (stereo unspecified)	n	16	n	n	n	n	n
CS(=O)(=O)N1CCN(c2ccccc2NC(=S)NC(=O)c2ccccc2[N+](=O)[O-])CC1	n	9.9	n	n	n	n	n
Cc1ccc(-n2nc3c(=O)n(CCCC(=O)NCc4ccccc4C)nc(C)c3c2C)cc1	n	14	n	n	n	n	n
CCCOc1ccc(/C=N\NC(=O)CCc2n[nH]c(=O)[nH]c2=O)cc1OC	n	11	n	13	n	n	n
Cc1ccc([N+](=O)[O-])cc1S(=O)(=O)Nc1cccc(S(=O)(=O)NC2=NCCC2)c1	n	9.6	n	n	n	n	n
O=C(NCCc1ccccc1F)c1cccc2cccnc12	n	n	n	n	n	x	x
SMILES	Tb MetRS inh	PLCg1 inh	ADAM10 inh	PLCb3 inh	ADAM17 inh	PLCg1 ctr	PLCb3 confirm
C=C(C)Cn1c2ccc(NC(=O)NCCc3ccccc3)cc2c(=O)n1C	n	n	n	n	n	x	x
CN(C)C(CNC(=O)c1cc(S(=O)(=O)N(C)Cc2ccccc2)ccc1Cl)c1ccco1 (stereo unspecified)	n	n	n	n	n	x	x
O=C(Nc1ccccc1OC(F)F)c1ccc(S(=O)(=O)N2CCOCC2)cc1	n	n	n	n	n	x	x
CCN(CC)S(=O)(=O)c1ccc(/C=C/C(=O)Nc2ccccc2N2CCOCC2)cc1	n	9.6	n	n	n	n	n
C[C@H](NC(=O)c1nc[nH]c1C(=O)NCC(=O)OCc1ccccc1)C(=O)OC(C)(C)C	n	n	n	n	n	x	x
CCCCC(=O)Nc1ccc(C(=O)Nc2cccnc2)cc1	n	10.0	n	n	n	n	n
CCOC(=O)[C@H](CCc1ccccc1)N[C@@H](C)C(=O)N1C(C(=O)O)C[C@@H]2CCC[C@@H]21 (stereo partly specified)	n	10	n	n	n	n	n
CCCOC1CCCN(C(=O)c2cc(COc3ccc(F)c(F)c3)on2)C1 (stereo unspecified)	n	n	n	n	n	x	x
CCC1CCCCN1C(=O)CSc1nc2ncccc2[nH]1 (stereo unspecified)	n	11	n	n	n	n	n
Cc1cc(C)n2nc(SCC(=O)N3CCC(C(=O)O)CC3)nc2n1	n	n	n	11	n	n	n
Nn1cnnc1N/N=C/c1ccc(Cl)c([N+](=O)[O-])c1	n	12	n	n	n	n	n
COc1ccc(NC(=S)NNC(=O)c2ccco2)c(OC)c1	n	n	n	n	n	x	x
COc1ccc(CC(N)c2csc(NC(=O)NCCc3ccc(OC)c(OC)c3)n2)cc1 (stereo unspecified)	n	n	n	n	n	x	x
CCn1cc(CN2CCC(n3nccc3NC(=O)CCOc3ccccc3)CC2)cn1	n	13	n	n	n	n	n
Cc1ccc(-n2ncc3c(N4CCC(C(N)=O)CC4)ncnc32)c(C)c1	n	15	n	n	n	n	n
COc1ccc(NC(=O)Cn2nnc(-c3ccccc3NS(=O)(=O)c3ccc(OC)cc3)n2)cc1	n	n	n	n	n	x	x
Cc1nn(C)c(Oc2ccccc2)c1CCNC(=O)C(C)(C)C	n	11.1	n	n	n	n	n
Cc1ccc(/C=C/C(=O)O)cc1S(=O)(=O)N1CCc2ccccc2C1	n	11	n	n	n	n	n
Cc1ccc(S(=O)(=O)N2CCC(=O)N(C(COCc3cccc(C)c3)C(C)C)CC2)cc1 (stereo unspecified)	n	11	n	n	n	n	n
COC(=O)c1cc(-c2ccccc2)n(CCN)c1C	n	n	n	n	n	x	x
CCCCn1c(N)c(N(CCOC)C(=O)c2cc(=O)[nH]c3ccccc23)c(=O)[nH]c1=O	n	n	n	n	n	x	x
Cc1ccc(CC2CC(=O)N(c3ccc(C)cc3)C2=O)cc1 (stereo unspecified)	n	n	n	n	n	x	x
O=C(CCCOc1ccccc1)Nc1cccc(S(=O)(=O)N2CCCCCC2)c1	n	n	n	n	n	x	x
Cn1cc(C(=O)NC2C3CC4CC(C3)CC2C4)cn1 (stereo unspecified)	n	12	n	n	n	n	n
O=S(=O)(O)c1ccc(N=NNc2ccc(Br)cc2)cc1	n	9.8	n	n	n	n	n
CC(=O)Nc1ccc(S(=O)(=O)N(CC(=O)NCC2CCCO2)Cc2ccccc2Cl)cc1 (stereo unspecified)	n	n	n	n	n	x	x

Bioassay records as filed in PubChem.
